Consider eight molecules from ChEMBL document CHEMBL3232719 (J Med Chem, 2014).

Active and inactive are the calls of the source. No cut-off for these calls is given here.

A word on the IC50: it is the concentration that inhibits the measured activity by half.

In experiment [1] the target is 26S proteasome. As to the kind of experiment: Inhibition of chymotrypsin-like activity of human 20S proteasome using Suc-LLVY-AMC as substrate. It counts as protein-complex assay.
Experiment [2] addresses 26S proteasome. As to the kind of experiment: Inhibition of caspase-like activity of human 20S proteasome using Ac-nLPnLD-AMC as substrate. The format is protein-complex assay.
Experiment [3] has as its target 26S proteasome. As to the kind of experiment: Inhibition of trypsin-like activity of human 20S proteasome using Ac-RLR-AMC as substrate. It counts as protein-complex assay.
In experiment [4] the test system is HCT-116. As to the kind of experiment: Inhibition of human HCT116 cell growth. It counts as functional, cell-based.
The target in experiment [5] is T1, Proteasome subunit beta type-8 (Homo sapiens, UniProt P28062).
T1 sequence (P28062 whole entry): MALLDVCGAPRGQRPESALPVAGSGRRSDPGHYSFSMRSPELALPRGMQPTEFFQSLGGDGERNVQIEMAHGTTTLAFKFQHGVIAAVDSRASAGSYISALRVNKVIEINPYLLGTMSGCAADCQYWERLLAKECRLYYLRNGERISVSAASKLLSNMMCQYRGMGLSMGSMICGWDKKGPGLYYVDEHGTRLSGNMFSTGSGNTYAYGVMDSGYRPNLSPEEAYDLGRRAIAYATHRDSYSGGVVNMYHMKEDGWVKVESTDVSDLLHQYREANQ
As to the kind of experiment: Inhibition of beta5i subunit of immunoproteasome (unknown origin) by active-site ELISA.

For experiment [6], the target named is T2, Lysosomal protective protein (Homo sapiens, UniProt P10619).
T2 sequence (P10619 whole entry): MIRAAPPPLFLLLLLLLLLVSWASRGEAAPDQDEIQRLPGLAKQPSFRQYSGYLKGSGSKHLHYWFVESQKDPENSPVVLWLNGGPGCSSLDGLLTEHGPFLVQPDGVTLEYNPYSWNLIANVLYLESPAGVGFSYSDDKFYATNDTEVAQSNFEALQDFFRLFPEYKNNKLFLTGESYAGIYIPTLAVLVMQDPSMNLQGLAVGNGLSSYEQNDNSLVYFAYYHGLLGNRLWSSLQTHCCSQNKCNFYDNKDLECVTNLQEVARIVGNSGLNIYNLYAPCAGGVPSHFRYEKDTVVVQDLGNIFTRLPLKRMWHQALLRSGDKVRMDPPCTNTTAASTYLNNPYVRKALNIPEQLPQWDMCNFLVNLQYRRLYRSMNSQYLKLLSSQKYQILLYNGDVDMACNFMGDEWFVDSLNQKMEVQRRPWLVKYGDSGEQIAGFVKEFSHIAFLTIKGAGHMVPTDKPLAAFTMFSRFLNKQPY
As to the kind of experiment: Inhibition of recombinant cathepsin A (unknown origin) using Mca-Arg-Pro-Pro-Gly-Phe-Ser-Ala-Phe-Lys(Dnp)-OH as substrate incubated with enzyme for 5 mins prior to substrate challenge for 2 hrs by spectrofluorometer analysis.

A further experiment addresses Cathepsin B (Homo sapiens, UniProt P07858). As to the kind of experiment: Inhibition of recombinant cathepsin B (unknown origin) using Z-Leu-Arg-AMC as substrate by spectrofluorometer analysis.
The next experiment deals with T3, Cathepsin G (Homo sapiens, UniProt P08311).
T3 sequence (P08311 whole entry): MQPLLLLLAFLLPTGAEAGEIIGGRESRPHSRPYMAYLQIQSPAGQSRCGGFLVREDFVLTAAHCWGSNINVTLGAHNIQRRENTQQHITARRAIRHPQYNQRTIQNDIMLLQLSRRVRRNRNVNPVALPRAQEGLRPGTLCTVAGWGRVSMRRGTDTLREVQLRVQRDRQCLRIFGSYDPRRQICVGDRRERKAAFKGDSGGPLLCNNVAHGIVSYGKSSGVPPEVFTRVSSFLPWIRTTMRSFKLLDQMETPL
As to the kind of experiment: Inhibition of recombinant cathepsin G (unknown origin) using Suc-Ala-Ala-Pro-Phe-AMC as substrate by spectrofluorometer analysis.

In experiment [7] the test system is HCT-116. As to the kind of experiment: Cell cycle arrest in human HCT116 cells assessed as accumulation at G1 phase at 100 nM after 24 hrs by propidium iodide staining based flow cytometry (reference value: 35.6%). It counts as functional. Background: Flow cytometry measures light scatter and fluorescence of single cells or particles in a stream.
The test system of experiment [8] is HCT-116. As to the kind of experiment: Cell cycle arrest in human HCT116 cells assessed as accumulation at S phase at 100 nM after 24 hrs by propidium iodide staining based flow cytometry (reference value: 45.3%). It counts as functional.
Experiment [9] has as its system HCT-116. As to the kind of experiment: Cell cycle arrest in human HCT116 cells assessed as accumulation at G2/M phase at 100 nM after 24 hrs by propidium iodide staining based flow cytometry (reference value: 19.1%). The format is functional.
Experiment [10] relates to HCT-116. As to the kind of experiment: Induction of apoptosis in human HCT116 cells assessed as increase in p53 expression by immunoblot analysis. The format is functional, cell-based. Summed up: (§1)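 HCT116 cells were treated with compound or DMSO vehicle. Lysates were immunoblotted for p53 accumulation and for cleaved PARP as the apoptosis marker.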
A general note: Immunoblotting shows a protein as a band on a membrane.

Experiment [11] relates to HCT-116. As to the kind of experiment: Induction of apoptosis in human HCT116 cells assessed as increase in PARP cleavage by immunoblot analysis. The format is functional, cell-based. Summed up:
as §1

The target of experiment [12] is T4, Proteasome Macropain subunit MB1 (Homo sapiens, UniProt P28074).
T4 sequence (P28074 whole entry): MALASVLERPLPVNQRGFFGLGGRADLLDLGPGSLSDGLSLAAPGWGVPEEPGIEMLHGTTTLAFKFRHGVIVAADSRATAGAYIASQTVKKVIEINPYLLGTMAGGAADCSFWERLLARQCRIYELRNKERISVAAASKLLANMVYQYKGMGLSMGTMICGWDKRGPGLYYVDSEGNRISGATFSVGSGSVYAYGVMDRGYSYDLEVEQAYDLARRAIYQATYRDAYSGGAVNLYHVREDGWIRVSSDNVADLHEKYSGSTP
As to the kind of experiment: Inhibition of beta5 subunit of constitutive proteasome (unknown origin) by active-site ELISA.

The target in experiment [13] is T5, Proteasome Macropain subunit MB1 (Homo sapiens) (UniProt P28074).
T5 sequence (whole entry): T4 sequence (P28074 whole entry)
As to the kind of experiment: Binding affinity to beta5 subunit of 20S proteasome (unknown origin) assessed as dissociation half-life. The method, boiled down:
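Human 20S proteasome was preincubated with inhibitor. Chymotrypsin-like activity was then measured before and after removal of free inhibitor by dialysis (wash-out), with reference reversible and irreversible inhibitors run alongside.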

Experiment [14] in a line: Inhibition of caspase-like activity of proteasome (unknown origin). On the set-up: species or system Homo sapiens.

For `CC(=O)N[C@@H](CC(=O)NCCC(COCc1ccccc1)COCc1ccccc1)C(=O)N[C@@H](CC(C)C)B1O[C@@H]2C[C@@H]3C[C@@H](C3(C)C)[C@]2(C)O1`, the half-maximal inhibitory concentration (IC50) against 26S proteasome [1] was 2.7 nM; on 26S proteasome [2], 150 nM; at 26S proteasome [3], 2700 nM; in the experiment with HCT-116 [4], 31.8 nM; in experiment [5] it was 31 nM; in experiment [6] it was more than 30000 nM. The IC50 was more than 30000 nM at Cathepsin B, more than 30000 nM on Cathepsin G and 140 nM in [12]. Further, the figures for the Activity in the experiment with HCT-116 [7], in the experiment with HCT-116 [8] and with HCT-116 [9] were 3.2%, 25.1% and 71.7%, respectively. For the same molecule, the outcome in the experiment on HCT-116 [10] and in the experiment on HCT-116 [11] was Active.
With `CC(=O)N[C@@H](CC(=O)NCCCCOCc1ccccc1)C(=O)N[C@@H](CC(C)C)B1O[C@@H]2C[C@@H]3C[C@@H](C3(C)C)[C@]2(C)O1`, the IC50 on 26S proteasome [1] is 4.8 nM; at 26S proteasome [2] it was 170 nM; against 26S proteasome [3], 2170 nM; with HCT-116 [4] it was 130 nM; in experiment [5], 59 nM; in experiment [6] it was more than 30000 nM. In addition, the IC50 is more than 30000 nM on Cathepsin B, more than 30000 nM on Cathepsin G and 280 nM in experiment [12]. The Activity in the experiment with HCT-116 [7] is reported as 22.9%; in the experiment with HCT-116 [8], 26.6%; in the experiment on HCT-116 [9], 50.5%. The outcome with HCT-116 [10] and in the experiment with HCT-116 [11] was Active.
As to `CC(C)C[C@H](NC(=O)CNC(=O)c1cc(Cl)ccc1Cl)B1OC(=O)CC(CC(=O)O)(C(=O)O)O1` (stereo not given in full), in [13], the T1/2 was 18 min.
Take `CC(C)C[C@H](NC(=O)[C@H](Cc1ccccc1)NC(=O)c1cnccn1)B(O)O` [BORTEZOMIB]: the IC50 is 5 nM in the experiment with HCT-116 [4], 9200 nM in [6], more than 30000 nM on Cathepsin B and 3100 nM on Cathepsin G. In addition, the Activity was determined as 3% with HCT-116 [7], 21% in the experiment with HCT-116 [8] and 76% in the experiment with HCT-116 [9].
Regarding `CC(=O)N[C@@H](CSC(=O)[C@]1([C@@H](O)C(C)C)NC(=O)[C@H](C)[C@@H]1O)C(=O)O` [LACTACYSTIN], in experiment [5], the IC50 was more than 3000 nM.
`CC(C)C[C@H](NC(=O)[C@H](CCc1ccccc1)NC(=O)CN1CCOCC1)C(=O)N[C@@H](Cc1ccccc1)C(=O)N[C@@H](CC(C)C)C(=O)[C@@]1(C)CO1` [CARFILZOMIB]: the IC50 in [6] is more than 30000 nM; at Cathepsin B, 11000 nM; at Cathepsin G, more than 30000 nM.
`CC(C)C[C@H](NC(=O)[C@@H](NC(=O)c1cccc(-c2ccccc2)n1)[C@@H](C)O)B(O)O` [DELANZOMIB] came in with a 50% inhibitory concentration (IC50) in experiment [14] of 70 nM.
In the case of `CC(C)C[C@H](NC(=O)[C@H](CC(=O)NCCC(COCc1ccccc1)COCc1ccccc1)NC(=O)c1cc(Cl)ccc1Cl)B1O[C@@H]2C[C@@H]3C[C@@H](C3(C)C)[C@]2(C)O1`, the IC50 is 5.9 nM at 26S proteasome [1], 250 nM against 26S proteasome [2], more than 10000 nM at 26S proteasome [3] and 140 nM with HCT-116 [4].
